Reference: ChEMBL document CHEMBL1123276, “Analgetic and antiinflammatory 7-aroylbenzofuran-5-ylacetic acids and 7-aroylbenzothiophene-5-ylacetic acids” (1986)

Columns and labels:
Type in all cases: functional
Mus musculus [1] = assay: Inhibition of phenylquinone -induced writhing in male mice by p.o. administration 20 min prior to i.p. phenylquinone (relative to aspirin).
In short: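 Male mice, 18-20 g, dosed orally in the same aqueous saline/CMC/polysorbate 80/benzyl alcohol vehicle 20 min before intraperitoneal phenylquinone. Writhing observed for 10 min. Potency vs aspirin derived from dose-response curves by analysis of variance. Eight mice per dose group.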

Rattus norvegicus [2] = assay: Anti-inflammatory activity against carrageenan-induced paw edema in female rats relative to phenylbutazone by p.o. administration.
In short: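 Test agents given in saline/0.5% carboxymethylcellulose/0.4% polysorbate 80/0.9% benzyl alcohol aqueous vehicle. Rats killed 4 h after dosing, and both hindpaws excised and weighed. Potency vs phenylbutazone taken from dose-response plots of mean % weight increase of treated over untreated paw. Six rats per dose, at least four doses, linear parallel curves, analysis of variance.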

Mus musculus [3] = species on record: Mus musculus; assay: Dose required for the inhibition of phenylquinone-induced writhing in male mice
Rattus norvegicus [4] = assay: Chronic gastrointestinal erosive activity in male rats by the oral administration was determined.
In short: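 Male Cox/SD rats, 190-220 g, acclimated about 1 week. Dosed orally once daily in phosphate-buffered saline (1 mL/100 g) for 7 consecutive days, 5 rats per dose. Food withdrawn on the last dosing day. Killed one day after the last dose, with body weight recorded at start and at sacrifice. Stomach and small intestine scored blind for lesions.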

Structure (SMILES) | Relative potency (Mus musculus [1]) | Relative potency (Rattus norvegicus [2]) | ED50 (Mus musculus [3]) [mg/kg] | ED50 (Rattus norvegicus [4]; Rattus norvegicus, po) [mg/kg] | ED50 (Rattus norvegicus [4]) [mg/kg]
CSc1ccc(C(=O)c2cc(CC(=O)O)cc3c2OCC3)cc1 | 8 | 0.2 | – | – | –
CC(C(=O)O)c1cc(C(=O)c2ccc(C=O)cc2)c2occc2c1 (stereo not drawn) | 45 | 1.3 | – | – | –
CS(=O)(=O)c1ccc(C(=O)c2cc(CC(=O)O)cc3ccoc23)cc1 | <1 | – | – | – | –
CC(C(=O)O)c1cc(C(=O)c2ccccc2)c2occc2c1 (stereo not drawn) | 42.4 | 1.8 | – | – | –
C[S+]([O-])c1ccc(C(=O)c2cc(CC(=O)O)cc3ccoc23)cc1 (stereo not drawn) | 7.5 | 1.8 | – | – | –
O=C(O)Cc1cc(C(=O)c2ccc(Cl)cc2)c2sccc2c1 | 7 | 1.5 | – | – | –
O=C(O)Cc1cc(C(=O)c2ccccc2)c2sccc2c1 | 0.4 | 0.6 | – | – | –
O=C(O)Cc1cc2c(c(C(=O)c3ccccc3)c1)SCC2 | <1 | 0.6 | – | – | –
COc1ccc2c(c1)c(CC(=O)O)c(C)n2C(=O)c1ccc(Cl)cc1 [INDOMETHACIN] | 60 | 16 | 1.16 | 3 | –
CC(C(=O)O)c1cc(C(=O)c2ccc(Cl)cc2)c2occc2c1 (stereo not drawn) | 42.9 | 2 | – | – | –
COc1ccc(C(=O)c2cc(CC(=O)O)cc3ccoc23)cc1 | 33 | 1 | – | – | –
Cc1cc(CC(=O)O)n(C)c1C(=O)c1ccc(Cl)cc1 [ZOMEPIRAC] | 40 | – | 1.75 | 10 | –
O=C(O)Cc1cc(C(=O)c2ccccc2)c2occc2c1 | 40 | 1 | – | – | –
O=C(O)Cc1cc(C(=O)c2ccc(Cl)cc2)c2occc2c1 | 33.9 | 0.6 | – | – | –
O=C(O)Cc1cc2c(c(C(=O)c3ccccc3)c1)OCC2 | 0.25 | 0.7 | – | – | –
CSc1ccc(C(=O)c2cc(C(C)C(=O)O)cc3ccoc23)cc1 (stereo not drawn) | 25 | 18.6 | – | – | ≤ 1
CSc1ccc(C(=O)c2cc(CC(=O)O)cc3ccoc23)cc1 [TIFURAC] | 57 | 3 | 1.2 | ≥ 90 | –
O=C(O)Cc1cc2c(c(C(=O)c3ccc(Cl)cc3)c1)OCC2 | 7 | 0.8 | – | – | –
O=C(O)Cc1cc2c(c(C(=O)c3ccc(Cl)cc3)c1)SCC2 | 0.6 | 0.6 | – | – | –
